Results from ChEMBL document CHEMBL4130343, “Design, synthesis, and evaluation of benzofuran derivatives as novel anti-pancreatic carcinoma agents via interfering the hypoxia environment by targeting HIF-1α pathway” (Eur J Med Chem, 2017).
Values after ≈ are worked out from the molar mass of the structure shown. Active and inactive are the calls of the source. The calls are words filed in the database; no cut-off is given here.

How the values were obtained:
BXPC-3 = test: Antiproliferative activity against human BxPC3 cells after 48 hrs by MTT assay; format: functional, cell-based; settings: BXPC-3, 48 h
Procedure, shortened: (§1)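 Cells were seeded at 5×10^5 cells/mL overnight and exposed to graded compound concentrations for 48 h. MTT (5 mg/mL stock) was added for 4 h at 37 °C, and formazan was dissolved in DMSO. Absorbance was read at 570 nm. IC₅₀ was fitted from the curves; values are mean ± SD, n = 3.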

HCT-116 [1] = test: Antiproliferative activity against human HCT116 cells after 48 hrs by MTT assay; format: functional, cell-based; settings: HCT-116, 48 h; procedure, shortened: as §1
HCT-116 [2] = test: Antiproliferative activity against p53-deficient human HCT116 cells after 48 hrs by MTT assay; format: functional, cell-based; settings: HCT-116, 48 h; procedure, shortened: as §1
MCF7 = test: Antiproliferative activity against human MCF7 cells after 48 hrs by MTT assay; format: functional, cell-based; settings: MCF7, 48 h; procedure, shortened: as §1
A549 = test: Antiproliferative activity against human A549 cells after 48 hrs by MTT assay; format: functional, cell-based; settings: A549, 48 h; procedure, shortened: as §1
MDA-MB-231 = test: Antiproliferative activity against human MDA-MB-231 cells after 48 hrs by MTT assay; format: functional, cell-based; settings: MDA-MB-231, 48 h; procedure, shortened: as §1
[3] = Intrinsic aqueous solubility of the compound; format: physicochemical; settings: read-out: Intrinsic_solubility
Procedure, shortened: (§2)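 Intrinsic aqueous solubility and log D at pH 7.4 were measured on a pION Gemini Profiler.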

[4] = Distribution co-efficient, log D of the compound at pH 7.4; format: physicochemical; settings: buffer; procedure, shortened: as §2
[5] = Cmax in rat at 10 mg/kg, po after 0.083 to 24 hrs by LC-MS/MS method; format: ADME, organism-based; design: dose 10 mg/kg, route oral; settings: in vivo
[6] = AUC (0 to t) in rat at 10 mg/kg, po after 0.083 to 24 hrs by LC-MS/MS method; format: ADME, organism-based; design: dose 10 mg/kg, time upper 24 hr, time lower 0.083 hr, route oral; settings: in vivo
[7] = Half life in rat at 10 mg/kg, iv after 0.083 to 24 hrs by LC-MS/MS method; format: ADME, organism-based; settings: in vivo
[8] = Plasma concentration in rat at 10 mg/kg, iv after 36 hrs by LC-MS/MS method; format: ADME, organism-based
Procedure, shortened: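 Rats, n = 6 per group, each given a single 10 mg/kg dose. Blood was collected into heparinized tubes and centrifuged at 4 °C and 8000 rpm for 5 min. Plasma was analysed by LC–MS/MS.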

PANC-1 [9] = test: Induction of apoptosis in human PANC1 cells assessed as viable cells at 0.1 uM after 24 hrs by annexin V/propidium iodide staining-based flow cytometric method (reference value: 89.5%); format: functional; settings: PANC-1, 24 h, read-out: Activity
PANC-1 [10] = test: Induction of apoptosis in human PANC1 cells assessed as early apoptotic cells at 1 uM after 24 hrs by annexin V/propidium iodide staining-based flow cytometric method (reference value: 7.25%); format: functional
PANC-1 [11] = test: Induction of apoptosis in human PANC1 cells assessed as viable cells at 1 uM after 24 hrs by annexin V/propidium iodide staining-based flow cytometric method (reference value: 89.5%); format: functional; settings: PANC-1, 24 h, read-out: Activity
PANC-1 [12] = test: Induction of apoptosis in human PANC1 cells assessed as dead cells at 2 uM after 24 hrs by annexin V/propidium iodide staining-based flow cytometric method (reference value: 0.60%); format: functional
PANC-1 [13] = test: Induction of apoptosis in human PANC1 cells after 24 hrs by annexin V/propidium iodide staining-based flow cytometric method; format: functional, cell-based
PANC-1 [14] = test: Anticlonogenic activity against human PANC1 cells after 2 weeks by crystal violet staining-based assay; format: functional, cell-based
Procedure, shortened: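 PANC-1 cells were seeded at 100 cells/well overnight, then exposed to graded compound concentrations for 14 days with medium changed every three days. Colonies were fixed in 10% ethanol for 10 min and stained with 0.5% crystal violet in 25% ethanol for 10 min. Plates were dried and scanned.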

PANC-1 [15] = test: Induction of apoptosis in human PANC1 assessed as increase in cleaved PARP levels at 0.1 to 1 uM after 24 hrs by Western blot method; format: functional, cell-based
Procedure, shortened: (§3)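 PANC-1 cells were treated with graded compound concentrations for 24 h, then lysed. Proteins were separated by SDS-PAGE and blotted to PVDF. Blots were probed for PARP, cleaved PARP, caspase-3, cleaved caspase-3, caspase-9 and cleaved caspase-9, with GAPDH as loading control, and read by infrared imaging. Bands were quantified by densitometry as ratios normalized to GAPDH.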

PANC-1 [16] = test: Induction of apoptosis in human PANC1 assessed as decrease in caspase-3 levels at 0.1 to 1 uM after 24 hrs by Western blot method; format: functional, cell-based; procedure, shortened: as §3
PANC-1 [17] = test: Induction of apoptosis in human PANC1 assessed as decrease in caspase-9 levels at 0.1 to 1 uM after 24 hrs by Western blot method; format: functional, cell-based; procedure, shortened: as §3
PANC-1 [18] = test: Antitumor activity against human PANC1 cells xenografted in nude mouse assessed as inhibition of tumor weight at 30 mg/kg, ip administered every 2 days for 21 days relative to vehicle-treated control; format: functional; settings: PANC-1, ip
Procedure, shortened: (§4)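 Female nude mice received 1×10^7 PANC-1 cells subcutaneously in the right flank. After 4 weeks, mice bearing tumors averaging 100 mm³ were randomized into five groups. Dosing was 15, 30 or 60 mg/kg i.p. every two days for 21 days. Tumor volume = width² × length/2; tumors were weighed at sacrifice, and body weight was monitored.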

PANC-1 [19] = test: Antitumor activity against human PANC1 cells xenografted in nude mouse assessed as inhibition of tumor weight at 60 mg/kg, ip administered every 2 days for 21 days relative to vehicle-treated control; format: functional; settings: PANC-1, ip; procedure, shortened: as §4
Mus musculus [20] = test: Toxicity in nude mouse xenografted with human PANC1 cells assessed as effect on body weight at 15 to 60 mg/kg, ip administered every 2 days for 21 days measured during compound dosing; format: organism-based; settings: in vivo
Procedure, shortened: (§5)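 Female nude mice were implanted s.c. in the right flank with 1×10^7 PANC-1 cells. After 4 weeks, mice with tumours averaging 100 mm³ were randomized into five groups. They were dosed i.p. at 15, 30 or 60 mg/kg every two days for 21 days and monitored for toxicity, tumour growth and body weight.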

Mus musculus [21] = test: Toxicity in nude mouse xenografted with human PANC1 cells assessed as effect on quality of life at 15 to 60 mg/kg, ip administered every 2 days for 21 days measured during compound dosing; format: organism-based; settings: in vivo; procedure, shortened: as §5
HUVEC = test: Antimigratory activity against HUVEC at 1 uM by wound-healing assay; format: functional, cell-based; settings: Homo sapiens, TDE = time-dependent effect
Procedure, shortened: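 HUVEC monolayers at 90% confluence were switched to serum-free medium and scratched with a pipette tip. Compound was added under hypoxia (1% O₂, 94% N₂, 5% CO₂, 37 °C) in the presence of PANC-1 conditioned medium. Wound closure was imaged by inverted-phase microscope at 12 h and 24 h.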

Mus musculus [22] = test: Downregulation of CD31 expression in human PANC1 cells xenografted in nude mouse at 15 to 60 mg/kg, ip administered every 2 days for 21 days by immunohistochemical method; format: functional, organism-based
Procedure, shortened: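 Tumors came from the PANC-1 nude-mouse xenografts dosed at 15, 30 or 60 mg/kg i.p. every two days for 21 days. Tumor sections were stained immunohistochemically with antibodies against CD31, HIF-1α and VEGF.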

Cc1c(C(=O)NC2CCN(C)CC2)oc2ccc(N(Cc3ccc(Br)cc3)S(=O)(=O)c3ccc(Br)cc3)cc12
IC50 (BXPC-3): 650 nM | IC50 (HCT-116 [1]): 1810 nM | IC50 (HCT-116 [2]): 1610 nM | IC50 (MCF7): 2390 nM | IC50 (A549): 2680 nM | IC50 (MDA-MB-231): 1900 nM | solubility [3]: 30.2 µg/mL (≈ 44.7 µM) | logD [4]: 3.15 | Cmax [5]: 80.6 ng/mL | AUC(0-t) [6]: 1080 ng·h/mL | half-life [7]: 461 min | concentration at 36 h [8]: > 10 ng/mL | viability at 0.1 µM (PANC-1 [9]): 85.5% | Activity (PANC-1 [10]): 3.55% | viability at 1 µM (PANC-1 [11]): 50.6% | Activity (PANC-1 [12]): 0.45% | Activity (PANC-1 [13]): Dose-dependent effect | Activity (PANC-1 [14]): Dose-dependent effect | Activity (PANC-1 [15]): Active | Activity (PANC-1 [16]): Active | Activity (PANC-1 [17]): Active | inhibition in vivo at 30 mg/kg (PANC-1 [18]): 66.4% | inhibition in vivo at 60 mg/kg (PANC-1 [19]): 75.8% | Activity (Mus musculus [20]): Non-Toxic | Activity (Mus musculus [21]): Non-Toxic | inhibition (HUVEC): Tde | Activity (Mus musculus [22]): Active
